Reference: ChEMBL document CHEMBL4689842, “EUbOPEN Chemogenomics Library wave 1” (2021)

Test system: Fibroblast
Assay: Multiplex assay against human fibroblast
Type: toxicity, cell-based
In short: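 Hoechst33342, BioTracker Green Microtubule Cytoskeleton Dye, MitoTracker Red and Annexin V Alexa Fluor 680 were added to live cells at seeding, and imaging on a CQ1 microscope at 37°C and 5% CO2 followed compound addition. Gating by CellPathfinder machine learning separated cells into Hoechst high-intensity objects or normal cells, then normal cells into healthy, pyknosed or fragmented nuclei, then pyknosed cells into mitotic or apoptotic. Per cents of healthy-nucleus cells are reported for the tubulin, mitochondrial-mass and membrane-permeability phenotypes.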

[1] = 12 h, 1 µM, compound concentration 1 uM, replicate 1
[2] = 12 h, 1 µM, compound concentration 1 uM, replicate 2
[3] = 12 h, 10 µM, compound concentration 10 uM, replicate 1
[4] = 12 h, 10 µM, compound concentration 10 uM, replicate 2
[5] = 24 h, 1 µM, compound concentration 1 uM, replicate 1
[6] = 24 h, 1 µM, compound concentration 1 uM, replicate 2
[7] = 24 h, 10 µM, compound concentration 10 uM, replicate 1
[8] = 24 h, 10 µM, compound concentration 10 uM, replicate 2

C=CC(=O)Nc1cccc(Oc2nc(Nc3ccc(N4CCN(C)CC4)cc3OC)ncc2Cl)c1
Population Fragmented Nuclei (%) [1]: 28% | Population Healthy Nuclei (%) [1]: 65% | Population Hoechst High Intensity Objects (%) [1]: 24% | Population Mitochondria Different-Phenotype (%) [1]: 14% | Population Normal (%) [1]: 75% | Population Pyknosed Nuclei (%) [1]: 6% | Population Tubulin-Different-Phenotype (%) [1]: 45% | Total Cell Count [1]: 324 | Population Apoptotic (%) [2]: 60% | Population Fragmented Nuclei (%) [2]: 44% | Population Healthy Nuclei (%) [2]: 48% | Population Hoechst High Intensity Objects (%) [2]: 23% | Population Membrane Permeable-Phenotype (%) [2]: 5% | Population Mitochondria Different-Phenotype (%) [2]: 26% | Population Mitotic Cells (%) [2]: 40% | Population Normal (%) [2]: 76% | Population Pyknosed Nuclei (%) [2]: 7% | Population Tubulin-Different-Phenotype (%) [2]: 64% | Total Cell Count [2]: 92 | Population Apoptotic (%) [3]: 62% | Population Fragmented Nuclei (%) [3]: 39% | Population Healthy Nuclei (%) [3]: 42% | Population Hoechst High Intensity Objects (%) [3]: 15% | Population Membrane Permeable-Phenotype (%) [3]: 7% | Population Mitochondria Different-Phenotype (%) [3]: 2% | Population Mitotic Cells (%) [3]: 37% | Population Normal (%) [3]: 84% | Population Pyknosed Nuclei (%) [3]: 18% | Population Tubulin-Different-Phenotype (%) [3]: 10% | Total Cell Count [3]: 237 | Population Apoptotic (%) [4]: 20% | Population Fragmented Nuclei (%) [4]: 57% | Population Healthy Nuclei (%) [4]: 34% | Population Hoechst High Intensity Objects (%) [4]: 36% | Population Membrane Permeable-Phenotype (%) [4]: 18% | Population Mitochondria Different-Phenotype (%) [4]: 4% | Population Mitotic Cells (%) [4]: 80% | Population Normal (%) [4]: 64% | Population Pyknosed Nuclei (%) [4]: 7% | Population Tubulin-Different-Phenotype (%) [4]: 18% | Total Cell Count [4]: 100 | Population Apoptotic (%) [5]: 61% | Population Fragmented Nuclei (%) [5]: 29% | Population Healthy Nuclei (%) [5]: 60% | Population Hoechst High Intensity Objects (%) [5]: 47% | Population Membrane Permeable-Phenotype (%) [5]: 1% | Population Mitochondria Different-Phenotype (%) [5]: 26% | Population Mitotic Cells (%) [5]: 38% | Population Normal (%) [5]: 52% | Population Pyknosed Nuclei (%) [5]: 9% | Population Tubulin-Different-Phenotype (%) [5]: 38% | Total Cell Count [5]: 265 | Population Apoptotic (%) [6]: 66% | Population Fragmented Nuclei (%) [6]: 31% | Population Healthy Nuclei (%) [6]: 56% | Population Hoechst High Intensity Objects (%) [6]: 37% | Population Membrane Permeable-Phenotype (%) [6]: 7% | Population Mitochondria Different-Phenotype (%) [6]: 48% | Population Mitotic Cells (%) [6]: 33% | Population Normal (%) [6]: 62% | Population Pyknosed Nuclei (%) [6]: 12% | Population Tubulin-Different-Phenotype (%) [6]: 70% | Total Cell Count [6]: 77 | Population Apoptotic (%) [7]: 70% | Population Fragmented Nuclei (%) [7]: 33% | Population Healthy Nuclei (%) [7]: 50% | Population Hoechst High Intensity Objects (%) [7]: 19% | Population Membrane Permeable-Phenotype (%) [7]: 3% | Population Mitochondria Different-Phenotype (%) [7]: 4% | Population Mitotic Cells (%) [7]: 30% | Population Normal (%) [7]: 80% | Population Pyknosed Nuclei (%) [7]: 16% | Population Tubulin-Different-Phenotype (%) [7]: 10% | Total Cell Count [7]: 231 | Population Apoptotic (%) [8]: 0% | Population Fragmented Nuclei (%) [8]: 61% | Population Healthy Nuclei (%) [8]: 35% | Population Hoechst High Intensity Objects (%) [8]: 29% | Population Membrane Permeable-Phenotype (%) [8]: 4% | Population Mitochondria Different-Phenotype (%) [8]: 9% | Population Mitotic Cells (%) [8]: 100% | Population Normal (%) [8]: 70% | Population Pyknosed Nuclei (%) [8]: 3% | Population Tubulin-Different-Phenotype (%) [8]: 14% | Total Cell Count [8]: 85

C=CC(=O)Nc1ccc2[nH]c(=O)n(C3CCN(Cc4ccc(-c5nc6cc[nH]c(=O)c6cc5-c5ccccc5)cc4)CC3)c2c1 [Borussertib]
Population Apoptotic (%) [1]: 64% | Population Fragmented Nuclei (%) [1]: 31% | Population Healthy Nuclei (%) [1]: 51% | Population Hoechst High Intensity Objects (%) [1]: 13% | Population Membrane Permeable-Phenotype (%) [1]: 10% | Population Mitochondria Different-Phenotype (%) [1]: 5% | Population Mitotic Cells (%) [1]: 36% | Population Normal (%) [1]: 86% | Population Pyknosed Nuclei (%) [1]: 17% | Population Tubulin-Different-Phenotype (%) [1]: 4% | Total Cell Count [1]: 169 | Population Apoptotic (%) [2]: 33% | Population Fragmented Nuclei (%) [2]: 63% | Population Healthy Nuclei (%) [2]: 31% | Population Hoechst High Intensity Objects (%) [2]: 30% | Population Membrane Permeable-Phenotype (%) [2]: 11% | Population Mitochondria Different-Phenotype (%) [2]: 0% | Population Mitotic Cells (%) [2]: 66% | Population Normal (%) [2]: 69% | Population Pyknosed Nuclei (%) [2]: 5% | Population Tubulin-Different-Phenotype (%) [2]: 16% | Total Cell Count [2]: 83 | Population Apoptotic (%) [3]: 60% | Population Fragmented Nuclei (%) [3]: 27% | Population Healthy Nuclei (%) [3]: 56% | Population Hoechst High Intensity Objects (%) [3]: 15% | Population Membrane Permeable-Phenotype (%) [3]: 6% | Population Mitochondria Different-Phenotype (%) [3]: 4% | Population Mitotic Cells (%) [3]: 39% | Population Normal (%) [3]: 84% | Population Pyknosed Nuclei (%) [3]: 16% | Population Tubulin-Different-Phenotype (%) [3]: 27% | Total Cell Count [3]: 304 | Population Apoptotic (%) [4]: 44% | Population Fragmented Nuclei (%) [4]: 64% | Population Healthy Nuclei (%) [4]: 22% | Population Hoechst High Intensity Objects (%) [4]: 29% | Population Membrane Permeable-Phenotype (%) [4]: 25% | Population Mitochondria Different-Phenotype (%) [4]: 18% | Population Mitotic Cells (%) [4]: 55% | Population Normal (%) [4]: 71% | Population Pyknosed Nuclei (%) [4]: 12% | Population Tubulin-Different-Phenotype (%) [4]: 68% | Total Cell Count [4]: 100 | Population Apoptotic (%) [5]: 66% | Population Fragmented Nuclei (%) [5]: 29% | Population Healthy Nuclei (%) [5]: 56% | Population Hoechst High Intensity Objects (%) [5]: 13% | Population Membrane Permeable-Phenotype (%) [5]: 4% | Population Mitochondria Different-Phenotype (%) [5]: 2% | Population Mitotic Cells (%) [5]: 33% | Population Normal (%) [5]: 86% | Population Pyknosed Nuclei (%) [5]: 14% | Population Tubulin-Different-Phenotype (%) [5]: 6% | Total Cell Count [5]: 170 | Population Apoptotic (%) [6]: 100% | Population Fragmented Nuclei (%) [6]: 56% | Population Healthy Nuclei (%) [6]: 41% | Population Hoechst High Intensity Objects (%) [6]: 32% | Population Membrane Permeable-Phenotype (%) [6]: 5% | Population Mitochondria Different-Phenotype (%) [6]: 10% | Population Mitotic Cells (%) [6]: 0% | Population Normal (%) [6]: 67% | Population Pyknosed Nuclei (%) [6]: 2% | Population Tubulin-Different-Phenotype (%) [6]: 10% | Total Cell Count [6]: 68 | Population Apoptotic (%) [7]: 55% | Population Fragmented Nuclei (%) [7]: 30% | Population Healthy Nuclei (%) [7]: 56% | Population Hoechst High Intensity Objects (%) [7]: 23% | Population Membrane Permeable-Phenotype (%) [7]: 2% | Population Mitochondria Different-Phenotype (%) [7]: 2% | Population Mitotic Cells (%) [7]: 44% | Population Normal (%) [7]: 76% | Population Pyknosed Nuclei (%) [7]: 13% | Population Tubulin-Different-Phenotype (%) [7]: 22% | Total Cell Count [7]: 347 | Population Apoptotic (%) [8]: 33% | Population Fragmented Nuclei (%) [8]: 55% | Population Healthy Nuclei (%) [8]: 39% | Population Hoechst High Intensity Objects (%) [8]: 40% | Population Membrane Permeable-Phenotype (%) [8]: 4% | Population Mitochondria Different-Phenotype (%) [8]: 8% | Population Mitotic Cells (%) [8]: 66% | Population Normal (%) [8]: 59% | Population Pyknosed Nuclei (%) [8]: 5% | Population Tubulin-Different-Phenotype (%) [8]: 43% | Total Cell Count [8]: 97
